Here are results for 2 compounds from article PMC6104635 (ACS chemical neuroscience, 2018).

Usually EC50 stands for the concentration needed to bring the measured effect to its halfway point. What is called fraction unbound is the share of the substance not bound to proteins or other matrix. Read a high fraction unbound as weak binding. For orientation: Kp means the ratio of the level in a tissue or fluid to that in plasma or blood.

For one series, the target named is T1, human M5 (Homo sapiens, UniProt P08912).
T1 sequence (P08912 1-532): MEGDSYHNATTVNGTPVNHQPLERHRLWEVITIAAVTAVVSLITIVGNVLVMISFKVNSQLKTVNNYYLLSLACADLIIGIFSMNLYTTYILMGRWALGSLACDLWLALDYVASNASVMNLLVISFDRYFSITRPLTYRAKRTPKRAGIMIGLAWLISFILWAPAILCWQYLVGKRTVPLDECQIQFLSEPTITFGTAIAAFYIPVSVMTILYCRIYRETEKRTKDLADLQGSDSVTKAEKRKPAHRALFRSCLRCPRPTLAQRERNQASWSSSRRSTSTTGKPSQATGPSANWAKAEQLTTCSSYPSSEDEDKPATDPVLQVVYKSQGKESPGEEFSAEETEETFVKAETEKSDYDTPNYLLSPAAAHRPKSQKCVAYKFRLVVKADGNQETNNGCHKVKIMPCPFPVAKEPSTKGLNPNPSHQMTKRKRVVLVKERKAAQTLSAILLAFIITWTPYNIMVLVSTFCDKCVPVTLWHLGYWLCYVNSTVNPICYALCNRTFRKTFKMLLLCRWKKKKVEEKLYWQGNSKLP
Put plainly: calcium mobilization assay, hM5-CHO cells, FDSS7000. Type of series: cell-based. The gist of the method: (§1)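 CHO cells stably expressing human or rat M5 were grown in Ham's F-12 with 10% FBS, 20 mM HEPES and 500 μg/mL G418 (37 °C, 5% CO2), then plated at 20 000 cells/well without G418 the day before. Cells were loaded with 1.15 μM Fluo-4 AM for 45 min at 37 °C in HBSS, 20 mM HEPES and 2.5 mM probenecid. Test compound was given as a 10-point 1:3 series from 30 μM final for 2.5 min, then ACh EC20 for 1 min, with calcium read on FDSS7000. EC50 and efficacy came from a four-parameter logistic fit.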

A further series has as its system hM5. The following applies: read-out: hM5 EC50; 96 well-format FlexStation II, initial optimization; cited from earlier work.
The nature of series [1]: brain homogenate binding, rat. Type of series: in vitro ADME.
The nature of another series: rat brain distribution. Type of series: in vivo. The following applies: male, Sprague-Dawley, brain and plasma. The gist of the method:
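Male Sprague–Dawley rats received a single IV or IP cassette dose of 0.20–0.25 mg/kg, with n = 1 animal per cassette. Vehicle was ethanol/PEG400/DMSO, with excipient levels adjusted for solubility, at 0.5 mL/kg iv or 3 mL/kg ip. Plasma and brain were sampled nonserially and quantified by LC-MS/MS (positive ESI, MRM).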

Series [2] is described as follows: metabolite identification in rat hepatic microsomes. The format is in vitro ADME. The conditions noted are these: rat and human hepatic microsomes, result in words. The gist of the method: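 Test compound was incubated with rat hepatic microsomes, run alongside human microsomes. Metabolite structures were proposed from LC-UV/MSn data, and major metabolites were assigned by relative peak areas.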

Series [3] in a line: hepatic microsomal intrinsic clearance, human. The format is in vitro ADME. The conditions noted are these: based on microsomal intrinsic clearance (CLint).
Series [4] is described as follows: plasma protein binding, human. Type of series: in vitro ADME.
For another series, the target named is T2, rat M5 (Rattus norvegicus, UniProt P08911).
T2 sequence (P08911 1-531): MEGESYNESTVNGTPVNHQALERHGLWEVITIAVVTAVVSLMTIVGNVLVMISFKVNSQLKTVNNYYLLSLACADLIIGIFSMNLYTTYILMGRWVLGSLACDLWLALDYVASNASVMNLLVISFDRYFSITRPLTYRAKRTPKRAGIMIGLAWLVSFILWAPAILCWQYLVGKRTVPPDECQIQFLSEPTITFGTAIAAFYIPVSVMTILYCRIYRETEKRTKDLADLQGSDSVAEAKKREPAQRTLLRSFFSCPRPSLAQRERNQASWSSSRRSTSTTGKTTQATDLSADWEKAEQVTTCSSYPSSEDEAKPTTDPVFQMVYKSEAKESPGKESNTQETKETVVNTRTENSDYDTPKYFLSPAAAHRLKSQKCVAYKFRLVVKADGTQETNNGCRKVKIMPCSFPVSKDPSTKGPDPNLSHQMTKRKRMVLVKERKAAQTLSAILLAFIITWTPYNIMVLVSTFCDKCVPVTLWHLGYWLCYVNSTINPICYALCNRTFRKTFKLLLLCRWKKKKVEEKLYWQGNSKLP
Put plainly: calcium mobilization assay, rM5-CHO cells, FDSS7000. The format is cell-based. The conditions noted are these: functional calcium assay, n = 3. In outline: as §1

Series [5] can be described thus: plasma protein binding, rat. Type of series: in vitro ADME.

In the case of `CCN(Cc1ccccc1C(F)(F)F)C(=O)C1CCN(S(=O)(=O)c2ccc3[nH]ncc3c2)CC1` [ML380, 1-((1H-indazol-5-yl)sulfonyl)-N-ethyl-N-(2-(trifluoromethyl)benzyl)piperidine-4-carboxamide, reference compound], on human M5 (FDSS7000 versus FlexStation II conditions), the “rightward shift in M5 PAM potency” value is ~ 5 fold. Besides, the EC50 at human M5 (hM5 EC50, PAM, 384-well FDSS7000) was 1100 nM; in the series on hM5, 190 nM.
`CCN(C(=O)C1CCN(S(=O)(=O)c2ccc3[nH]ncc3c2)CC1)[C@@H]1CCc2ccccc21` [Compound 8, N-Ethyl-N-[(1R)-indan-1-yl]-1-(1H-indazol-5-ylsulfonyl)-piperidine-4-carboxamide]: the figures for the fraction unbound in series [1], in series [4] and in series [5] were 0.017, 0.019 and 0.043, respectively. The compound further had a Kp in “rat brain distribution” of 0.17. The same compound had a Kp uu in “rat brain distribution” of 0.07. For the same compound, the “metabolism in MetID studies” value in series [2] is recorded as “extensive oxidative metabolism”. Further, the EC50 on human M5 (hM5 EC50, PAM, functional calcium assay, n = 3) was 481 nM; on human M5 (hM5 pEC50 ± SEM, PAM, functional calcium assay, n = 3), 457 nM; at rat M5 (rM5 EC50, PAM), 409 nM; at rat M5 (rM5 pEC50 ± SEM, PAM), 380 nM. Moreover, the “predicted hepatic clearance CLhep, human” value in [3] is 20.8 mL/min/kg. Besides, at rat M5 (PAM), the “rM5 % ACh Max” value is 63% ± 3%.
